From paper PMC3040319 (Pharmaceutical Research, 2010)
Where two headings read alike, the source gives them in different places.

Columns and labels:
[1] = system: primary mouse hepatocytes; format: in vitro ADME; conditions: 30 min exposure
[2] = Tissue accumulation of platinum in Oct1+/+ and Oct1-/- mice; format: in vivo, mouse; conditions: 1 h after 8 mg/kg i.v.
How it was run: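 Male FVB Oct1+/+ and Oct1-/- mice (8 weeks) were given 8 mg/kg in saline i.v. by tail vein and killed 1 h later. Liver, kidney, heart, lung, brain, intestine, spleen and muscle were snap-frozen. Total Pt was measured by ICP-MS in 10–30 mg tissue and reported as nmol/g tissue; plasma was reported in μM.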

Oct1+/+ and Oct1-/- mice = test: Toxicity study of oxaliplatin in Oct1+/+ and Oct1-/- mice; format: in vivo, mouse; conditions: 6 mg/kg i.p. once daily for 5 days

O=C1[O][Pt]2([NH][C@@H]3CCCC[C@H]3[NH]2)[O]C1=O [oxaliplatin, Oxaliplatin, reference compound]
hepatocellular uptake rate, wild-type as fold of Oct1-/- ([1]; 1 μM): 1.8 fold | hepatocellular uptake rate, wild-type as fold of Oct1-/- ([1]; 5 μM): 1.4 fold | hepatocellular uptake rate ([1]; hepatocytes from Oct1-/- mice, 1 μM): 0.855 ± 0.184 pmol/mg protein/hr | hepatocellular uptake rate ([1]; hepatocytes from Oct1-/- mice, 5 μM): 3.97 ± 0.500 pmol/mg protein/hr | hepatocellular uptake rate ([1]; hepatocytes from Oct1 wild-type mice, 1 μM): 1.54 ± 0.300 pmol/mg protein/hr | hepatocellular uptake rate ([1]; hepatocytes from Oct1 wild-type mice, 5 μM): 5.55 ± 0.384 pmol/mg protein/hr | plasma concentration ([2]; Oct1+/+ mice): 5.96 ± 0.54 µM | plasma concentration ([2]; Oct1-/- mice): 6.69 ± 0.62 µM | relative body weight loss (Oct1+/+ and Oct1-/- mice; Oct1+/+ mice): 15.1% | relative body weight loss (Oct1+/+ and Oct1-/- mice; Oct1-/- mice): 6.8% | liver histopathology examination (Oct1+/+ and Oct1-/- mice; either Oct1+/+ or Oct1-/- mice): no clear sign of liver damage
